Laboratory results published in publication PMC7315603 (ACS Omega, 2020).
Converted amounts (≈) assume the structure as drawn. “And” between values parts separate entries of the source, which are not always exact repeats. Identical values can stand only once. Like-named read-outs stand apart in the source and are kept apart here. Where a SMILES comes first, the peptide text is derived from it. [ ]: non-standard residue; d: D form. dPhe(4-Cl) = N[C@H](Cc1ccc(Cl)cc1)C(=O)O; aIle = CC[C@@H](C)[C@H](N)C(=O)O; dPhLac = O=C(O)[C@H](O)Cc1ccccc1; Sar = CNCC(=O)O

What was measured:
[1] = test system: P. falciparum strain 3D7; experiment: microbe, parasite or virus in culture; conditions: Plasmodium falciparum, 3D7, read-out: IC50 (P. falciparum 3D7)
[2] = test system: Mycobacterium vaccae; experiment: MIC against Mycobacterium vaccae, microplate alamar blue broth dilution assay; format: cell-based
[3] = Kinetic aqueous solubility; format: physicochemical
[4] = Intrinsic microsomal clearance, mouse liver microsomes; format: in vitro ADME; conditions: for intrinsic microsomal clearance (Clint), mouse: mouse liver microsomes
[5] = test system: M. tuberculosis H37Rv; conditions: drug-susceptible Mtb H37Rv; 6 days + 48 h resazurin
[6] = Intrinsic microsomal clearance, human liver microsomes; format: in vitro ADME; conditions: for intrinsic microsomal clearance (Clint), human: human liver microsomes
[7] = target: human serum albumin (Homo sapiens, UniProt P02768); experiment: Human serum albumin binding; format: in vitro ADME
[8] = Plasma stability, mouse plasma; format: in vitro ADME
Method in brief: (§1)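 Test compound incubated in human or mouse plasma for 2 h at 37 °C. The amount of compound remaining afterward was quantified and reported as percent remaining.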

[9] = test system: P. falciparum strain 3D7; conditions: strain 3D7, 3 h
[10] = Plasma stability, human plasma; format: in vitro ADME; conditions: 2 h incubation at 37 °C
Method in brief: as §1

[11] = test system: M. tuberculosis H37Ra; conditions: natural product; cited from earlier work
[12] = test system: Plasmodium falciparum; conditions: natural product; cited from earlier work

Chain of human serum albumin (P02768 25-609): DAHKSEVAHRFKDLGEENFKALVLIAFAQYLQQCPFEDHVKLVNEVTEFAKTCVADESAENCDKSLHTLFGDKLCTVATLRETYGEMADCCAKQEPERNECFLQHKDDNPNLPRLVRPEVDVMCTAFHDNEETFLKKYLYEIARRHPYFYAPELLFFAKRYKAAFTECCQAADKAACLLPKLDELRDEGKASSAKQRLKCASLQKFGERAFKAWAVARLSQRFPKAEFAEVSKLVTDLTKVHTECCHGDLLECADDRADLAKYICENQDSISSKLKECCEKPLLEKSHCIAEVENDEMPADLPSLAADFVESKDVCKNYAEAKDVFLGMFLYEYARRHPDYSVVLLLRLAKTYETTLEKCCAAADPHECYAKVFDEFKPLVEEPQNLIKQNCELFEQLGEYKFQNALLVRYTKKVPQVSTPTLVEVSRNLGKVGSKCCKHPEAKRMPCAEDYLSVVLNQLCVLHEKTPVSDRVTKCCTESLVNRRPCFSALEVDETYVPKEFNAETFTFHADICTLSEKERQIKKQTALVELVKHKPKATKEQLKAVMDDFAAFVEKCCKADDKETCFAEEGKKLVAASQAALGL

CCN(CC)CCCC(C)Nc1ccnc2cc(Cl)ccc12 (centres unmarked) [CQ, chloroquine]
IC50 [1]: 0.005 µM

CC[C@@H](C)[C@@H]1NC(=O)[C@@H](Cc2ccccc2)OC(=O)CN(C)C(=O)[C@H]([C@H](C)CC)NC(=O)[C@@H](Cc2ccccc2)OC(=O)CN(C)C1=O [Compound 9] (cyclo([Sar][dPhLac][aIle][Sar][dPhLac][aIle]))
MIC (M. vaccae) [2]: 18.8 µM (≈ 12.5 µg/mL)
solubility kinetic [3]: > 180 µg/mL
stability in mouse microsomes (in words) [4]: low stability
intrinsic microsomal clearance (Clint), mouse [4]: 38.3 mL/(min g) tissue
MIC (Mtb H37Rv) [5]: > 80 µM
stability in human microsomes (in words) [6]: moderate stability
intrinsic microsomal clearance (Clint), human [6]: 46.53 mL/(min g) tissue
IC50: > 100 µM
% human serum albumin binding (%HSA) [7]: 88%
remaining at 2 h [8]: 18%
IC50 [9]: 2.3 µM
plasma stability (% remaining), human plasma [10]: 103%

CC(C)C[C@@H]1NC(=O)[C@@H](Cc2ccccc2)OC(=O)CN(C)C(=O)[C@H](CC(C)C)NC(=O)[C@@H](Cc2ccccc2)OC(=O)CN(C)C1=O [Compound 10] (cyclo(L[Sar][dPhLac]L[Sar][dPhLac]))
solubility kinetic [3]: > 180 µg/mL

CC(C)[C@@H]1NC(=O)[C@@H](Cc2ccccc2)OC(=O)CN(C)C(=O)[C@H](C(C)C)NC(=O)[C@@H](Cc2ccccc2)OC(=O)CN(C)C1=O [Compound 11] (cyclo([Sar][dPhLac]V[Sar][dPhLac]V))
solubility kinetic [3]: 80 µg/mL (≈ 126 µM)
IC50: > 100 µM
IC50 [9]: 7.5 µM

CN1CC(=O)O[C@H](Cc2ccccc2)C(=O)NCC(=O)N(C)CC(=O)O[C@H](Cc2ccccc2)C(=O)NCC1=O [Compound 12] (cyclo(G[Sar][dPhLac]G[Sar][dPhLac]))
solubility kinetic [3]: 81 µg/mL (≈ 147 µM)
intrinsic microsomal clearance (Clint), mouse [4]: 52.00 mL/(min g) tissue
intrinsic microsomal clearance (Clint), human [6]: 34.00 mL/(min g) tissue
IC50: > 100 µM
% human serum albumin binding (%HSA) [7]: 54.7%
remaining at 2 h [8]: 0%
IC50 [9]: 20.1 µM

CC[C@H](C)[C@@H]1NC(=O)[C@@H](Cc2ccccc2)OC(=O)CNC(=O)[C@H]([C@@H](C)CC)NC(=O)[C@@H](Cc2ccccc2)OC(=O)CNC1=O [Compound 13] (cyclo(G[dPhLac]IG[dPhLac]I))
solubility kinetic [3]: 6 µg/mL (≈ 9.42 µM)
intrinsic microsomal clearance (Clint), mouse [4]: 65.90 mL/(min g) tissue
intrinsic microsomal clearance (Clint), human [6]: 32.80 mL/(min g) tissue
IC50: > 100 µM
% human serum albumin binding (%HSA) [7]: 91.02%
remaining at 2 h [8]: 0%
IC50 [9]: 13.8 µM

CC(C)[C@@H]1NC(=O)[C@@H](Cc2ccccc2)NC(=O)CN(C)C(=O)[C@H](C(C)C)NC(=O)[C@@H](Cc2ccccc2)NC(=O)CN(C)C1=O [Compound 15] (cyclo([Sar][dF]V[Sar][dF]V))
intrinsic microsomal clearance (Clint), mouse [4]: 7.52 mL/(min g) tissue
intrinsic microsomal clearance (Clint), human [6]: 3.60 mL/(min g) tissue
IC50: > 100 µM
IC50 [9]: 7.7 µM

CC[C@@H](C)[C@@H]1NC(=O)[C@@H](Cc2ccccc2)NC(=O)CN(C)C(=O)[C@H]([C@H](C)CC)NC(=O)[C@@H](Cc2ccccc2)NC(=O)CN(C)C1=O [Compound 16] (cyclo([Sar][dF][aIle][Sar][dF][aIle]))
intrinsic microsomal clearance (Clint), mouse [4]: 47.71 mL/(min g) tissue
intrinsic microsomal clearance (Clint), human [6]: 18.90 mL/(min g) tissue
IC50: > 100 µM
IC50 [9]: 2.2 µM

CC[C@@H](C)[C@@H]1NC(=O)[C@@H](Cc2ccc(Cl)cc2)NC(=O)CN(C)C(=O)[C@H]([C@H](C)CC)NC(=O)[C@@H](Cc2ccc(Cl)cc2)NC(=O)CN(C)C1=O [Compound 17] (cyclo([Sar][dPhe(4-Cl)][aIle][Sar][dPhe(4-Cl)][aIle]))
solubility kinetic [3]: 34 µg/mL (≈ 46.5 µM)
IC50: 26 µM
% human serum albumin binding (%HSA) [7]: 95% and 95.24%
IC50 [9]: 1.8 µM

CC[C@@H](C)[C@@H]1NC(=O)[C@@H](Cc2ccc(OC)cc2)NC(=O)CN(C)C(=O)[C@H]([C@H](C)CC)NC(=O)[C@@H](Cc2ccc(OC)cc2)NC(=O)CN(C)C1=O [Compound 18] (cyclo([Sar][dY](Me)[aIle][Sar][dY](Me)[aIle]))
solubility kinetic [3]: 124 µg/mL (≈ 172 µM)
intrinsic microsomal clearance (Clint), mouse [4]: 13.25 mL/(min g) tissue
intrinsic microsomal clearance (Clint), human [6]: 8.18 mL/(min g) tissue
IC50: > 100 µM
% human serum albumin binding (%HSA) [7]: 77.2%
IC50 [9]: 4.1 µM

CC[C@@H](C)[C@@H]1NC(=O)[C@@H](CC(C)C)NC(=O)CN(C)C(=O)[C@H]([C@H](C)CC)NC(=O)[C@@H](CC(C)C)NC(=O)CN(C)C1=O [Compound 19] (cyclo([dL][aIle][Sar][dL][aIle][Sar]))
solubility kinetic [3]: ≥ 184 µg/mL
intrinsic microsomal clearance (Clint), mouse [4]: 5.79 mL/(min g) tissue
intrinsic microsomal clearance (Clint), human [6]: 6.07 mL/(min g) tissue
% human serum albumin binding (%HSA) [7]: 37% and 37.15%
remaining at 2 h [8]: 88%

hirsutellide A
MIC (M. tuberculosis H37Ra) [11]: 6 to 12 µg/mL
IC50 (Plasmodium falciparum) [12]: 2.8 µg/mL
